G6PDH counter: counter-screen for G6PDH assay hits: L. mesenteroides G6PDH inhibition. AID 1020. actives 0.12% (n = 200,000). inhibition, % at 5 µM. Purified L. mesenteroides G6PDH, diaphorase/resazurin coupled fluorescence, 45 min; in the data active = inhibition above about 50%
Diaphorase inh: diaphorase inhibition or chemical oxidation counter-screen | diaphorase resazurin-to-resorufin fluorescence, NADH, 16 min; bacterial (C. kluyveri) enzyme, not human | inhibition, % at 20 µM | actives 0.69% (n = 190,000) | AID 1217;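 active = primary screen inhibition at 20 µM above a set limit, cut at about 50% in these data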
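Assay system: diaphorase enzyme from Clostridium kluyveri; Input: enzyme working solution with 0.14 U/mL diaphorase; Timing: 16 min at room temperature; Technique: resorufin fluorescence, excitation 544 nm, emission 590 nm; Benchmarks: positive control minus NADH, DMSO neutral control.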
PfGluPho inh: PfG6PD (Plasmodium falciparum) enzyme inhibition. AID 504690. actives 0.78% (n = 350,000). PfGluPho enzyme, NADPH resazurin-diaphorase fluorescence. inhibition, % at 20 µM;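 active = inhibition reaching at least a set limit at 20 µM in the primary screen, cut at about 59% in these data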
HKDC1 inh: blocks human hexokinase HKDC1 activity; Q2TB90; recombinant HKDC1, G6PDH/diaphorase resazurin coupled fluorescence; inhibition, % at 20 µM; actives 0.16% (n = 340,000); AID 493160;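 active = inhibition above about 35% when tested at 20 µM, limit read from the data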
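Test system: HK5 enzyme. Quantity: 5 µg/mL HK5 final. Reagent: glucose and ATP substrates. Schedule: 90 min reaction incubation at room temperature, dark. Technique: resazurin-to-resorufin fluorescence via G6PDH and diaphorase coupling, 525/613 nm. Control set: DMSO wells with and without enzyme mix.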
Numbers stand for hits. Most compounds without a hit are left out; they make up all but 1.2% or so of the library.

`CCN(CC)Cc1c(O)ccc2c1O/C(=C\C=C\c1ccccc1)C2=O` gave PfGluPho inh inactive and HKDC1 inh inactive.
For O=C(NC1CCCCC1)c1cc(-c2cccs2)on1 the results were PfGluPho inh inactive and HKDC1 inh inactive.
COc1cc2[nH]c(=O)n(CCCC(=O)N3CC=C(c4ccccc4)CC3)c(=O)c2cc1OC was read as G6PDH counter inactive, Diaphorase inh 58.1, PfGluPho inh inactive and HKDC1 inh inactive.
Screening CCOc1ccc(CCNC(=O)Cc2ccc(NC3=NC4CS(=O)(=O)CC4S3)cc2)cc1OCC (centres undefined) returned PfGluPho inh inactive and HKDC1 inh inactive.
Screening O=Cc1ccc(Sc2nnc(-c3ccccc3)o2)c([N+](=O)[O-])c1 returned G6PDH counter inactive, Diaphorase inh inactive, PfGluPho inh 94 and HKDC1 inh 43.
For CCCN(CC1CC1)c1nc(N)c2c(N)nc(OC)cc2c1C#N the results were G6PDH counter inactive, Diaphorase inh 52.2, PfGluPho inh inactive and HKDC1 inh inactive.
For O=C1C=CC2(O[C@H](c3ccccc3)[C@@H](c3ccccc3)O2)[C@H](Sc2ccccc2O)C1 the results were PfGluPho inh inactive and HKDC1 inh inactive.
Screening Cc1nc2c(C(=O)NCCc3ccccc3)c[nH]n2c(=O)c1Cl returned G6PDH counter inactive, Diaphorase inh 79.2, PfGluPho inh inactive and HKDC1 inh inactive.
`O=C(O[C@@H]1OC2COC(=O)c3cc(O)c(O)c(O)c3-c3c(cc(O)c(O)c3O)C(=O)O[C@@H]([C@H]1O)[C@@H]2O)c1cc(O)c(O)c(O)c1` gave G6PDH counter inactive, Diaphorase inh 61.7, PfGluPho inh 110.7 and HKDC1 inh inactive.
Screening CCC(=O)NC(c1cccs1)c1ccc2cccnc2c1O (centres undefined) returned G6PDH counter inactive, Diaphorase inh 58.4, PfGluPho inh inactive and HKDC1 inh inactive.
Screening Cc1cnc(NC(=O)c2ccc3c(c2)OCCO3)s1 returned PfGluPho inh inactive and HKDC1 inh inactive.
For Cc1nc2c(C(=O)NCCC(C)C)c[nH]n2c(=O)c1Cl the results were G6PDH counter inactive, Diaphorase inh inactive, PfGluPho inh inactive and HKDC1 inh inactive.
Screening NC(=N\N=Cc1ccco1)/C(N)=N/N=Cc1ccco1 returned PfGluPho inh inactive and HKDC1 inh inactive.
`CC(=O)Oc1ccc2c(=O)c(Oc3ccccc3)c(C)oc2c1OC(C)=O` gave G6PDH counter inactive, Diaphorase inh 65.4, PfGluPho inh inactive and HKDC1 inh inactive.
CCOC(=O)/C(C#N)=C/c1cc2ccccc2nc1N1CCOCC1 was read as G6PDH counter inactive, Diaphorase inh inactive, PfGluPho inh inactive and HKDC1 inh inactive.
For Cc1ccccc1NC1=C/C(=N\S(=O)(=O)c2cccs2)c2ccccc2C1=O the results were G6PDH counter 55.4, Diaphorase inh inactive, PfGluPho inh 99.3 and HKDC1 inh 62.6.
Screening COCCn1c(NC(=S)NC(=O)C2CC2)cc(=O)[nH]c1=O returned G6PDH counter inactive, Diaphorase inh 61.1, PfGluPho inh inactive and HKDC1 inh inactive.
COc1cc(C(=O)NC(=S)NNC(=O)c2cnccn2)cc(OC)c1OC was read as G6PDH counter inactive, Diaphorase inh 51.1, PfGluPho inh inactive and HKDC1 inh inactive.
Screening C=CCc1c(C)nc(C)nc1N/N=C/c1ccc([N+](=O)[O-])cc1 returned G6PDH counter inactive, Diaphorase inh inactive, PfGluPho inh inactive and HKDC1 inh inactive.
CCOc1cc(/C=C2\N=C(SC)SC2=O)cc([N+](=O)[O-])c1OC(C)=O was read as G6PDH counter inactive, Diaphorase inh 81.2, PfGluPho inh inactive and HKDC1 inh inactive.
`COc1ccc(C(=O)Nc2cnc(NC(=O)c3cccs3)cc2C)cc1` gave PfGluPho inh inactive and HKDC1 inh inactive.
Screening O=C(/C=C/c1ccc(O)c(O)c1)c1ccc(S(=O)(=O)N2CCCCCC2)cc1 returned G6PDH counter inactive, Diaphorase inh 52, PfGluPho inh inactive and HKDC1 inh inactive.
For c1ccc(N2CCN(c3nc4ccccc4[nH]3)CC2)nc1 the results were G6PDH counter inactive, Diaphorase inh 67, PfGluPho inh inactive and HKDC1 inh inactive.
For COc1ccccc1CN(C)C(=O)CN1CCN(S(=O)(=O)c2ccc3c(c2)OCCCO3)CC1 the results were PfGluPho inh inactive and HKDC1 inh inactive.
For CC(=O)n1cc([C@@H]2C=C(C(=O)N3CCN(Cc4ccccc4)CC3)O[C@H](OCc3ccc(CO)cc3)C2)c2ccccc21 the results were G6PDH counter inactive, Diaphorase inh 59, PfGluPho inh inactive and HKDC1 inh inactive.
Screening Cc1cc(O)c(CN(C)C)c2c1C(=O)/C(=C/c1ccco1)O2 returned PfGluPho inh inactive and HKDC1 inh inactive.
`CCN1/C(=C/c2ccc3cc(C)ccc3[n+]2CC)Sc2ccc3sccc3c21` gave PfGluPho inh 61 and HKDC1 inh inactive.
Screening O=C(Nc1ccc(N2CCCC2)cc1)C(Cl)c1ccccc1 (centres undefined) returned G6PDH counter inactive, Diaphorase inh inactive, PfGluPho inh 87.6 and HKDC1 inh inactive.
Cc1ccc(NC2=C(N3CCCCC3)C(=O)c3ccccc3C2=O)cc1 was read as G6PDH counter 55.9, Diaphorase inh inactive, PfGluPho inh inactive and HKDC1 inh inactive.
Screening Cc1cc(C(=O)N/N=C/c2cccc([N+](=O)[O-])c2O)n[nH]1 returned G6PDH counter inactive, Diaphorase inh 50, PfGluPho inh inactive and HKDC1 inh inactive.
For Cc1ccc(-n2c(-c3ccccc3)c[n+]3c2CCC3)cc1 the results were G6PDH counter inactive, Diaphorase inh 79, PfGluPho inh inactive and HKDC1 inh inactive.
Screening C=CCn1c2ccccc2c2nnc(SCCCn3c(=O)[nH]c4ccccc43)nc21 returned G6PDH counter inactive, Diaphorase inh 57.3, PfGluPho inh inactive and HKDC1 inh inactive.
`O=C1/C(=N\S(=O)(=O)c2cccs2)C([n+]2ccc(CCCc3ccccc3)cc2)=C([O-])c2ccccc21` gave PfGluPho inh inactive and HKDC1 inh inactive.
For O=C(CSc1ccc(-c2ccccn2)nn1)c1ccc(F)cc1 the results were G6PDH counter inactive, Diaphorase inh 58.1, PfGluPho inh inactive and HKDC1 inh inactive.
For CCOC(=O)c1ccc(N(C(=O)CNC(=O)c2ccco2)C(C(=O)NCC2CCCO2)c2ccc(OC)c(OC)c2)cc1 (centres undefined) the results were PfGluPho inh inactive and HKDC1 inh inactive.
CCOC(=O)c1cc2c(=O)n3ccccc3nc2n(C(C)C)c1=NC(=O)c1ccncc1 was read as G6PDH counter inactive, Diaphorase inh 65.3, PfGluPho inh inactive and HKDC1 inh inactive.
`NC(=O)c1ccc(N=Cc2ccc([N+](=O)[O-])s2)cc1` gave G6PDH counter inactive, Diaphorase inh inactive, PfGluPho inh 72 and HKDC1 inh inactive.
`CCCSC1=C(C#N)C(c2cccs2)CC(=O)N1` (centres undefined) gave PfGluPho inh inactive and HKDC1 inh inactive.
Screening NC(=O)c1c(NC(=O)c2ccc(F)cc2)sc2c1CCC2 returned PfGluPho inh inactive and HKDC1 inh inactive.

Source: PubChem BioAssay
